Laboratory results as given in ChEMBL document CHEMBL1152293, “Discovery of novel, potent and bioavailable proline-urea based macrocyclic HCV NS3/4A protease inhibitors” (Bioorg Med Chem Lett, 2008).
pEC50, pKi: −log10 of the molar value. Values belong to the compound of their own block, whether it stands above or below them.

How the values were obtained:
[1] = test system: Hepatitis C virus; test: Antiviral activity against HCV infected in human Huh7 cells after 48 hrs by luciferase based replicon assay; format: functional, organism-based, Hepacivirus hominis; details: Huh-7, 48 h
[2] = Inhibition of full length HCV NS3/4A protease; parameters: species or system Hepacivirus hominis
[3] = Apparent permeability across apical to basolateral side in human Caco-2 cells; format: ADME, cell-based
[4] = Metabolic stability in rat liver microsomes at 5 uM after 15 mins; format: ADME, Microsome
In short: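 Rat liver microsomes at 1 mg protein/mL were incubated with 5 μM test compound at 37 °C for 15 min. Stability is expressed as % of compound metabolized.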

[5] = Volume of distribution in Sprague-Dawley rat at 2 mg/kg, iv; format: ADME, organism-based; parameters: dose 2 mg/kg, route intravenous; details: in vivo
In short: (§1)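 Male Sprague–Dawley rats (n = 2 per route) received a single intravenous dose of 2 mg/kg or an oral dose of 10 mg/kg in 50% PEG-400 in water. Plasma levels were averaged, and PK parameters were calculated. Bioavailability was derived from the iv and oral arms.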

[6] = Ratio of drug level in liver to plasma of Sprague-Dawley rat at 10 mg/kg, po after 8 hrs
[7] = Cmax in Sprague-Dawley rat at 10 mg/kg, po; format: ADME, organism-based; parameters: dose 10 mg/kg, route oral; details: in vivo; in short: as §1
[8] = Oral bioavailability in Sprague-Dawley rat at 10 mg/kg; format: ADME, organism-based; details: in vivo; in short: as §1
[9] = AUC in Sprague-Dawley rat at 10 mg/kg, po; format: ADME, organism-based; parameters: dose 10 mg/kg, route oral; details: plasma; in short: as §1
[10] = Half life in Sprague-Dawley rat at 10 mg/kg, po; format: ADME, organism-based; parameters: dose 10 mg/kg, route oral; details: in vivo; in short: as §1
[11] = Tmax in Sprague-Dawley rat at 10 mg/kg, po; format: ADME, organism-based; parameters: dose 10 mg/kg, route oral; details: in vivo; in short: as §1
[12] = AUC in Sprague-Dawley rat at 2 mg/kg, iv; format: ADME, organism-based; parameters: dose 2 mg/kg, route intravenous; details: plasma; in short: as §1
[13] = Clearance in Sprague-Dawley rat at 2 mg/kg, iv; format: ADME, organism-based; parameters: dose 2 mg/kg, route intravenous; details: in vivo; in short: as §1
[14] = Ratio of drug level in liver to plasma of Sprague-Dawley rat at 10 mg/kg, po after 6 hrs
[15] = Bioavailability in Sprague-Dawley rat at 2 mg/kg, iv and 10 mg/kg, po; format: ADME, organism-based; details: in vivo; in short: as §1
[16] = Selectivity index, ratio of CC50 for human Huh7 cells to EC50 for HCV; parameters: species or system Huh-7
[17] = Cytotoxicity against human HuH7 cells; format: cell-based, Huh-7

SMILES: COc1ccc2c(O[C@@H]3C[C@H]4C(=O)N[C@]5(C(=O)O)C[C@H]5/C=C\CCCCCN(C)C(=O)N4C3)cc(-c3ccccc3)nc2c1
pEC50 [1]: 5.35
pKi [2]: 8.00

SMILES: COc1ccc2c(O[C@@H]3C[C@H]4C(=O)N[C@]5(C(=O)O)C[C@H]5/C=C\CCCCC[C@H](NC(=O)OC(C)(C)C)C(=O)N4C3)cc(-c3ccccc3)nc2c1
pEC50 [1]: 7.11
pKi [2]: 7.96

SMILES: COc1ccc2c(O[C@@H]3C[C@H]4C(=O)N[C@]5(C(=O)O)C[C@H]5/C=C\CCCCCN(NC(=O)OC(C)(C)C)C(=O)N4C3)cc(-c3ccccc3)nc2c1
pEC50 [1]: < 5.00
pKi [2]: 6.22

SMILES: COc1ccc2c(O[C@@H]3C[C@H]4C(=O)N[C@]5(C(=O)NS(=O)(=O)C6CC6)C[C@H]5/C=C\CCCCCN(C)C(=O)N4C3)cc(-c3ccccc3)nc2c1
pEC50 [1]: 5.35
pKi ([2]; read-out: Ki): 8.00

SMILES: COc1ccc2c(O[C@@H]3C[C@H]4C(=O)N[C@]5(C(=O)NS(=O)(=O)C6CC6)C[C@H]5/C=C\CCCCOC(=O)N4C3)cc(-c3ccccc3)nc2c1
pEC50 [1]: 7.21
pKi ([2]; read-out: Ki): 9.46

SMILES: COc1ccc2c(O[C@@H]3C[C@H]4C(=O)N[C@]5(C(=O)NS(=O)(=O)C6CC6)C[C@H]5/C=C\CCCCN(C)C(=O)N4C3)cc(-c3ccccc3)nc2c1
pEC50 [1]: 7.36
pKi ([2]; read-out: Ki): 9.40

SMILES: COc1ccc2c(O[C@@H]3C[C@H]4C(=O)N[C@]5(C(=O)NS(=O)(=O)C6CC6)C[C@H]5/C=C\CCCCCNC(=O)N4C3)cc(-c3ccccc3)nc2c1
pEC50 [1]: 7.82
pKi ([2]; read-out: Ki): 9.62

SMILES: COc1ccc2c(O[C@@H]3C[C@H]4C(=O)N[C@]5(C(=O)NS(=O)(=O)C6CC6)C[C@H]5/C=C\CCCCCOC(=O)N4C3)cc(-c3ccccc3)nc2c1
pEC50 [1]: 6.34
pKi ([2]; read-out: Ki): 8.62

SMILES: COc1ccc2c(O[C@@H]3C[C@H]4C(=O)N[C@]5(C(=O)NS(=O)(=O)C6CC6)C[C@H]5/C=C\CCCCNC(=O)N4C3)cc(-c3ccccc3)nc2c1
pEC50 [1]: 7.85
pKi ([2]; read-out: Ki): 8.82

Continued, in another order:

pEC50 [1]: 7.96
pKi ([2]; read-out: Ki): 9.52
Papp A→B [3]: 0.4 ×10⁻⁶ cm/s
SMILES: COc1ccc2c(O[C@@H]3C[C@H]4C(=O)N[C@]5(C(=O)NS(=O)(=O)C6CC6)C[C@H]5/C=C\CCCCCNC(=O)N4C3)cc(-c3nccs3)nc2c1

pEC50 [1]: 8.66
pKi ([2]; read-out: Ki): 10.00
Papp A→B [3]: 22 ×10⁻⁶ cm/s
metabolized at 0.25 h, 5 µM [4]: 45%
SMILES: COc1ccc2c(O[C@@H]3C[C@H]4C(=O)N[C@]5(C(=O)NS(=O)(=O)C6CC6)C[C@H]5/C=C\CCCCCNC(=O)N4C3)cc(-c3nc(C(C)C)cs3)nc2c1Cl

pEC50 [1]: 8.40
pKi ([2]; read-out: Ki): 10.00
Papp A→B [3]: 29 ×10⁻⁶ cm/s
metabolized at 0.25 h, 5 µM [4]: 21%
SMILES: COc1ccc2c(O[C@@H]3C[C@H]4C(=O)N[C@]5(C(=O)NS(=O)(=O)C6(C)CC6)C[C@H]5/C=C\CCCCCNC(=O)N4C3)cc(-c3nc(C(C)C)cs3)nc2c1Cl

Vd [5]: 4.5 L/kg
pEC50 [1]: 7.59
pKi ([2]; read-out: Ki): 9.35
liver/plasma ratio at 8 h [6]: 12
Cmax [7]: 730 nM
bioavailability [8]: 37%
AUC [9]: 3.12 µM·h
half-life [10]: 2.55 h
Tmax [11]: 1.25 h
AUC [12]: 1.65 µM·h
clearance [13]: 27.5 mL/min/kg
SMILES: COc1ccc2c(O[C@@H]3C[C@H]4C(=O)N[C@]5(C(=O)NS(=O)(=O)C6CC6)C[C@H]5/C=C\CCCCN(C)C(=O)N4C3)cc(-c3nc(C(C)C)cs3)nc2c1

Vd [5]: 1.6 L/kg
pEC50 [1]: 8.30
pKi ([2]; read-out: Ki): 9.30
Papp A→B [3]: 3 ×10⁻⁶ cm/s
Cmax [7]: 26 nM
liver/plasma ratio at 6 h [14]: 9.5
bioavailability [8]: 1.3%
AUC [9]: 0.19 µM·h
half-life [10]: 3.8 h
Tmax [11]: 2 h
AUC [12]: 3 µM·h
clearance [13]: 15.7 mL/min/kg
SMILES: COc1ccc2c(O[C@@H]3C[C@H]4C(=O)N[C@]5(C(=O)NS(=O)(=O)C6CC6)C[C@H]5/C=C\CCCCNC(=O)N4C3)cc(-c3nc(C(C)C)cs3)nc2c1

pEC50 [1]: 8.17
pKi ([2]; read-out: Ki): 9.70
bioavailability [15]: 11%
SMILES: COc1ccc2c(O[C@@H]3C[C@H]4C(=O)N[C@]5(C(=O)NS(=O)(=O)C6(C)CC6)C[C@H]5/C=C\CCCCCNC(=O)N4C3)cc(-c3nc(C(C)C)cs3)nc2c1C

pEC50 [1]: 6.15
pKi ([2]; read-out: Ki): 7.92
SMILES: COc1ccc2c(O[C@@H]3C[C@H]4C(=O)N[C@]5(C(=O)NS(=O)(=O)C6CC6)C[C@H]5/C=C\CCCCCN(C)C(=O)N4C3)cc(-c3nc(C(C)C)cs3)nc2c1

pEC50 [1]: 7.01
SMILES: COc1ccc2c(O[C@@H]3C[C@H]4C(=O)N[C@]5(C(=O)NS(=O)(=O)C6CC6)C[C@H]5/C=C\CCCCCNC(=O)N4C3)cc(-c3cscn3)nc2c1

pEC50 [1]: 8.77
pKi ([2]; read-out: Ki): 10.30
metabolized at 0.25 h, 5 µM [4]: 23%
SMILES: COc1ccc2c(O[C@@H]3C[C@H]4C(=O)N[C@]5(C(=O)NS(=O)(=O)C6CC6)C[C@H]5/C=C\CCCCCNC(=O)N4C3)cc(-c3nc(C(C)C)cs3)nc2c1C

pEC50 [1]: 8.35
pKi ([2]; read-out: Ki): 10.00
Papp A→B [3]: 30 ×10⁻⁶ cm/s
Cmax [7]: 1710 nM
liver/plasma ratio at 6 h [14]: 105
bioavailability [8]: 54%
bioavailability [15]: 54%
metabolized at 0.25 h, 5 µM [4]: 89%
clearance [13]: 9.83 mL/min/kg
SMILES: COc1ccc2c(O[C@@H]3C[C@H]4C(=O)N[C@]5(C(=O)NS(=O)(=O)C6(C)CC6)C[C@H]5/C=C\CCCCCNC(=O)N4C3)cc(-c3nc(C(C)C)cs3)nc2c1
Selectivity Index [16]: >10000
CC50 ([17]; Huh-7 cells): > 50000 nM
Activity ([17]; huh-7): Non-toxic

Vd [5]: 1.46 L/kg
pEC50 [1]: 8.30
pKi ([2]; read-out: Ki): 9.70
Papp A→B [3]: 10 ×10⁻⁶ cm/s
Cmax [7]: 950 nM
liver/plasma ratio at 6 h [14]: 29
bioavailability [8]: 20%
bioavailability [15]: 20%
AUC [9]: 6.97 µM·h
half-life [10]: 5.4 h
metabolized at 0.25 h, 5 µM [4]: 93%
Tmax [11]: 1.25 h
AUC [12]: 7.09 µM·h
clearance [13]: 9.17 mL/min/kg
SMILES: COc1ccc2c(O[C@@H]3C[C@H]4C(=O)N[C@]5(C(=O)NS(=O)(=O)C6CC6)C[C@H]5/C=C\CCCCCNC(=O)N4C3)cc(-c3nc(C(C)C)cs3)nc2c1
